Results published in ChEMBL document CHEMBL4373710, “DNA Structural Alteration Leading to Antibacterial Properties of 6-Nitroquinoxaline Derivatives” (J Med Chem, 2019).
Values after ≈ are worked out from the molar mass of the structure shown. Active and inactive are the calls of the source. The rule behind the calls is not given here.

How the values were obtained:
[1] = tested on: Staphylococcus epidermidis; assay: Antibacterial activity against Staphylococcus epidermidis MTCC3615 by broth microdilution assay; assay type: functional
How it was run: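 Broth microdilution per CLSI; 5×10^5 cfu/mL bacteria in LB broth; compounds from DMSO stocks, final DMSO under 0.6%, with DMSO control. Plates incubated at the strain's recommended growth temperature and time; growth read as OD600.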

Calf thymus DNA = assay: Binding affinity to calf thymus DNA assessed as appearance of induced CD at […] by circular dichroism method; assay type: nucleic-acid assay; details: Bos taurus
DNA [2] = assay: Binding affinity to DNA isolated from HEK293 cells assessed as change in ellipticity at 262 nm at 15 to 180 uM by circular dichroism method; assay type: ADME, cell-free; details: human
DNA [3] = assay: Binding affinity to Staphylococcus aureus DNA assessed as transition of local to global DNA at 1:1 to 3:1 compound to DNA ratio by atomic force microscopic analysis; assay type: nucleic-acid assay
How it was run: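 Isolated S. aureus genomic DNA (2.8 Mbp) treated with compound at increasing [compound]:[DNA bp] ratios, up to 3:1. Imaged by atomic force microscopy against untreated DNA.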

DNA [4] = assay: Induction of DNA condensation in Staphylococcus aureus assessed as nucleoid shrinkage at 10 uM after 1 hr by DAPI staining-based confocal laser scanning fluorescence microscopic analysis; assay type: nucleic-acid assay
How it was run: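 S. aureus grown 6 h at 37 °C, washed into PBS and exposed to 10 µM compound or 0.5% DMSO for 1 h at 37 °C with shaking. Fixed in paraformaldehyde for 30 min at 4 °C, then DAPI-stained for 5 min. Nucleoid and cell areas measured from phase contrast/DAPI images; N/C ratio from 35 cells over three independent experiments, mean ± SD.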

Staphylococcus aureus [5] = assay: Inhibition of DNA synthesis in Staphylococcus aureus at 3.5 uM measured after 1 hr by BrdU incorporation assay; assay type: functional, organism-based
How it was run: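 Log-phase S. aureus (10^5–10^6 CFU/mL) exposed to 3.5 µM for 1 h at 37°C, then BrdU pulse for 30 min; fixed in paraformaldehyde, permeabilised (Triton X-100/lysostaphin), DNA denatured in 2N HCl, stained with FITC anti-BrdU antibody, confocal imaging.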

HEK293 = assay: Induction of DNA damage in HEK293 cells at 15 uM by TUNEL staining based confocal laser scanning fluorescence microscopic analysis; assay type: cell-based; details: human, hek293, 15 µM
How it was run: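 TUNEL in HEK 293 cells treated with 15 µM or 0.5% DMSO control; TdT incorporation of fluorescent nucleotides at strand-break 3′-OH ends, confocal imaging at 60X.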

Staphylococcus aureus [6] = assay: Disruption of cell membrane in Staphylococcus aureus assessed as accumulation of propidium iodide positive cells at 5 uM by flow cytometric analysis (reference value: 1.7%); assay type: functional

MIC [1]: 2.24 µg/mL (≈ 4.99 µM) | Activity (Calf thymus DNA): Dose-dependent effect | Activity (DNA [2]): Active | Activity (DNA [3]): Active | Activity (DNA [4]): Active
Structure (SMILES): CN(C)CCCNc1nc2cc([N+](=O)[O-])ccc2nc1NCc1ccc(C(F)(F)F)cc1
inhibition (Staphylococcus aureus [5]): Active | Activity (HEK293): Toxic | Activity (Staphylococcus aureus [6]): 20.4%
